Results: PMC9290614 (The Journal of Dermatology, 2021)
Where “and” joins values, the source holds several entries; their conditions need not be identical. Identical values can stand only once. Like-named read-outs stand apart in the source and are kept apart here.

Legend:
[1] = test system: plasma IL-17A, IL-17F, and IL-22; details: 30 mg b.i.d., PSOR-009 (ESTEEM 2) and PSOR-011 PD subsets; cited from earlier work
CYP3A4 = details: multiple p.o. doses of rifampicin (strong CYP3A4 induction); cited from earlier work
Population PK = type: in vivo, human; details: for AUC: human, plasma, oral, Median week 16 apremilast exposure (AUCτ,ss) derived from the PPK model, all subjects
Procedure, shortened: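 Pooled plasma levels came from healthy or patient subjects: single oral 20–50 mg or multiple 30/50 mg b.i.d. in phase 1, plus phase 2b/3 psoriasis studies, including Japanese sparse/intensive samples at weeks 8–24. After below-LOQ exclusion, 5704 samples remained. Base model: CL/F, first-order Ka, absorption lag, Vc/F, mixed residual error. Tested covariates included age, sex, race, bodyweight and smoking.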

[2] = test system: subjects with moderate to severe psoriasis; experiment: Exposure-response; type: in vivo, human; details: for Predicted probability of achieving sPGA response (0 or 1) at week 16: non-Japanese, placebo 5.0%; for Predicted probability of achieving PASI-75 response at week 16: placebo 6.1%; for Predicted probability of achieving PASI-50 response at week 16: placebo 20.0%; for sPGA Probability: at race-specific median AUCτ,ss; for Predicted probability of sPGA response (0 or 1): typical model-derived exposure, Japanese subjects, placebo 14.1%
[3] = type: in vivo, human; details: for Cmin (predose trough): geometric mean (CV% geometric mean); for AUC / AUC(0-t) / Cmax / Vd/F / half-life / Tmax: human, plasma, oral; for Tmax: median (minimum, maximum)
[4] = predominantly Caucasian healthy subjects, mean [SD]; cited from earlier work
[5] = test system: subjects with moderate to severe psoriasis; details: cited from earlier work
[6] = 10 mg b.i.d., median exposure 1065.4 ng·h/mL
[7] = 20 mg b.i.d., median exposure 2030.6 ng·h/mL
[8] = 30 mg b.i.d., median exposure 3169.2 ng·h/mL
[9] = PSOR-008/ESTEEM 1, 30 mg b.i.d.
[10] = PSOR-011, Japanese subjects, 30 mg b.i.d.

CCOc1cc([C@@H](CS(C)(=O)=O)N2C(=O)c3cccc(NC(C)=O)c3C2=O)ccc1OC [apremilast]
Effect on plasma IL-17A, IL-17F, and IL-22 [1]: significantly reduced
Decrease in apremilast exposure (CYP3A4): ~72%
Increase in apremilast clearance (CYP3A4): 3.6 times
Clearance faster than in a typical 45-year-old (Population PK): 14%
Clearance slower than in a 45-year-old (Population PK; 80-year-old): 8%
Vc/F greater than in a typical 82-kg individual (Population PK; 102-kg individual): approximately 14%
CL/F, typical value (RSE %) (Population PK; final PPK model): 9.25 (3.4) L/h
Clearance faster in Japanese versus non-Japanese individuals (Population PK; final PPK model): approximately 17%
Ka, first-order rate of absorption, typical value (RSE %) (Population PK; final PPK model): 1.83 (11.7) h^−1
Lag time of absorption, typical value (RSE %) (Population PK; final PPK model): 0.290 (11.7) h
Reduction of CL/F in subjects with psoriasis compared with healthy subjects (Population PK; final PPK model): approximately 17%
Vc/F, typical value (RSE %) (Population PK; final PPK model): 115 (2.2) L
AUC (Population PK; 20 mg, 20 mg b.i.d.): 2030 ng·h/mL
AUC (Population PK; 30 mg, 30 mg b.i.d.): 3170 ng·h/mL
Predicted probability of achieving sPGA response (0 or 1) at week 16 [2, 6]: 16.2%
Predicted probability of achieving PASI-75 response at week 16 [2, 6]: 19.0%
Predicted probability of achieving PASI-50 response at week 16 [2, 6]: 43.8%
sPGA Probability ([2]; 20 mg BID, Caucasian): 23.2%
sPGA Probability ([2]; 20 mg BID, Japanese): 32.9%
Predicted probability of achieving sPGA response (0 or 1) at week 16 [2, 7]: 22.7%
Predicted probability of achieving PASI-75 response at week 16 [2, 7]: 28.6%
Predicted probability of achieving PASI-50 response at week 16 [2, 7]: 55.3%
Predicted probability of sPGA response (0 or 1) ([2]; 20 mg b.i.d.): 33.8%
sPGA Probability ([2]; 30 mg BID, Caucasian): 27.5%
sPGA Probability ([2]; 30 mg BID, Japanese): 36.3%
Predicted probability of achieving sPGA response (0 or 1) at week 16 [2, 8]: 27.3%
Predicted probability of achieving PASI-75 response at week 16 [2, 8]: 36.5%
Predicted probability of achieving PASI-50 response at week 16 [2, 8]: 62.8%
Predicted probability of sPGA response (0 or 1) ([2]; 30 mg b.i.d.): 37.5%
Cmin (predose trough) ([3]; Japanese subjects, 20 mg b.i.d., week 20, n = 21): 91 ng/mL and 90.8 (50.1) ng/mL
Cmin (predose trough) ([3]; Japanese subjects, 30 mg b.i.d., week 20, n = 20): 104 ng/mL and 104 (66.6) ng/mL
Increase of mean AUCτ and Cmax with increase in dose ([3]; Japanese subjects, dose from 20 to 30 mg b.i.d.): ~ 1.2 times
AUC ([3]; 20 mg): 1960 ng·h/mL
AUC(0-t) ([3]; 20 mg): 1600 ng·h/mL
Cmax ([3]; 20 mg): 304 ng/mL
Vd/F ([3]; 20 mg): 68 L
half-life ([3]; 20 mg): 4.31 h
Tmax ([3]; 20 mg, Japanese subjects, 20 mg b.i.d., week 20, n = 21): ~2 h
AUC ([3]; 30 mg): 2400 ng·h/mL
AUC(0-t) ([3]; 30 mg): 1970 ng·h/mL
Cmax ([3]; 30 mg): 374 ng/mL
Vd/F ([3]; 30 mg): 83.1 L
half-life ([3]; 30 mg): 4.06 h
Tmax ([3]; 30 mg, Japanese subjects, 30 mg b.i.d., week 20, n = 20): ~2 h
AUC0-∞ [4]: 3270 [1081] ng·h/mL
Cmax [4]: 298 [81.4] ng/mL
Rate of PASI-75 response at week 16 ([5]; PSOR-005, 30 mg b.i.d.): 40.9%
Rate of sPGA response (0 or 1) at week 16 ([5]; PSOR-005, 30 mg b.i.d.): 33.0%
Treatment effect (difference in proportions between apremilast 30 mg b.i.d. and placebo), PASI-75 ([5]; PSOR-005): 35.2%
Treatment effect (difference in proportions between apremilast 30 mg b.i.d. and placebo), sPGA response ([5]; PSOR-005): 21.1%
Rate of PASI-75 response at week 16 [5, 9]: 33.1%
Rate of sPGA response (0 or 1) at week 16 [5, 9]: 21.7%
Treatment effect (difference in proportions between apremilast 30 mg b.i.d. and placebo), PASI-75 ([5]; PSOR-008/ESTEEM 1): 27.8%
Treatment effect (difference in proportions between apremilast 30 mg b.i.d. and placebo), sPGA response ([5]; PSOR-008/ESTEEM 1): 17.8%
Rate of PASI-75 response at week 16 [5, 10]: 28.2%
Rate of sPGA response (0 or 1) at week 16 [5, 10]: 29.6%
Treatment effect (difference in proportions between apremilast 30 mg b.i.d. and placebo), PASI-75 ([5]; PSOR-011): 21.1%
Treatment effect (difference in proportions between apremilast 30 mg b.i.d. and placebo), sPGA response ([5]; PSOR-011): 20.8%
